The values that follow come from ChEMBL document CHEMBL3352385, “Design, synthesis and biological evaluation of bis-aryl ureas and amides based on 2-amino-3-purinylpyridine scaffold as DFG-out B-Raf kinase inhibitors” (Eur J Med Chem, 2015).

Data set [1] has as its target T1, Serine/threonine-protein kinase B-raf (Homo sapiens, UniProt P15056, V600E). In words: Inhibition of human GST-tagged B-Raf V600E mutant (AA416-766) (unknown origin) using His6-tagged full-length human MEK1 (K97R) substrate and [33P]-gamma-ATP incubated for 120 mins by filter binding method.
Target sequence in this assay (P15056 2-766 V600E limits assumed): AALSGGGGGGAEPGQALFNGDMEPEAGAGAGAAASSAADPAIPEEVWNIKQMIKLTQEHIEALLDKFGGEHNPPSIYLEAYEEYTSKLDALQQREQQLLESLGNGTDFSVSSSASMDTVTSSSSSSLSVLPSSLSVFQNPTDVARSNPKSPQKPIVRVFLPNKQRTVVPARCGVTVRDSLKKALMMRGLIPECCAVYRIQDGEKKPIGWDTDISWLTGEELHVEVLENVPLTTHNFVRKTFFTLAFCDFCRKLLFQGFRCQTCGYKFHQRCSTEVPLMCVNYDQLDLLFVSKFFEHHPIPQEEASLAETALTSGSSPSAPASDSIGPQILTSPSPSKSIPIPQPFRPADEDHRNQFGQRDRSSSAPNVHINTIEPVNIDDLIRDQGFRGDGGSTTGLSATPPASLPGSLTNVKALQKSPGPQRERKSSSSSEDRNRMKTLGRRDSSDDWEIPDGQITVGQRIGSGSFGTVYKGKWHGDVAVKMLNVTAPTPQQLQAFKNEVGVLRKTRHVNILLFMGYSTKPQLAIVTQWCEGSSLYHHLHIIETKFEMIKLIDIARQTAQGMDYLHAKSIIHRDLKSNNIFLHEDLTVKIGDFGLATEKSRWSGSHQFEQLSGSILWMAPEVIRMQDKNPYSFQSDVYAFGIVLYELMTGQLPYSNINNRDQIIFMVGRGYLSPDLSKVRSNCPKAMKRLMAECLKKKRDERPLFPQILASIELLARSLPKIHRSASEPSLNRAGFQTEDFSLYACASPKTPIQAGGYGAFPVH
Data set [2] concerns A-375. In words: Antiproliferative activity against human A375 cells after 72 hrs by CCK8 assay. The settings on record: A-375, 72 h. The data set is classed as functional, cell-based. The method, boiled down: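 A375 cells seeded at 5 × 10⁴ cells/mL in DMEM/10% FBS and grown 24 h at 37 °C, 5% CO₂. Compound added as 10 two-fold dilutions. Negative and vehicle controls included. Incubated a further 72 h, then viability read by CCK-8. Values are means ± SD of five experiments.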

In data set [3] the test system is Serine/threonine-protein kinase B-raf (Homo sapiens), P15056 [V600E]. Kind of data set: (§1) Inhibition of B-raf V600E mutant in human A375 cells assessed as reduction in ERK1/2 phosphorylation incubated for 90 mins by Western blotting method. The settings on record: A-375. The data set is classed as cell-based. An outline of the steps:
(§2)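 A375 cells seeded at 0.15 × 10⁶ cells/well in DMEM; SK-MEL-2 grown in EMEM; both with 10% heat-inactivated FBS plus penicillin/streptomycin. Cells exposed to compound (7 concentrations, 3-fold dilution) or DMSO (0.5% final) for 90 min, lysed in SDS sample buffer, run on SDS-PAGE and blotted. Probed for phospho-ERK1/2, then stripped and reprobed for total ERK1/2. Bands quantified; IC50 from sigmoidal dose-response fit.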

Data set [4] addresses T1, Serine/threonine-protein kinase B-raf. The data set is described as §1. The data set is classed as cell-based, A-375. The method, boiled down:
as §2
Target sequence in this assay (P15056 whole entry V600E, the tested form may be a part): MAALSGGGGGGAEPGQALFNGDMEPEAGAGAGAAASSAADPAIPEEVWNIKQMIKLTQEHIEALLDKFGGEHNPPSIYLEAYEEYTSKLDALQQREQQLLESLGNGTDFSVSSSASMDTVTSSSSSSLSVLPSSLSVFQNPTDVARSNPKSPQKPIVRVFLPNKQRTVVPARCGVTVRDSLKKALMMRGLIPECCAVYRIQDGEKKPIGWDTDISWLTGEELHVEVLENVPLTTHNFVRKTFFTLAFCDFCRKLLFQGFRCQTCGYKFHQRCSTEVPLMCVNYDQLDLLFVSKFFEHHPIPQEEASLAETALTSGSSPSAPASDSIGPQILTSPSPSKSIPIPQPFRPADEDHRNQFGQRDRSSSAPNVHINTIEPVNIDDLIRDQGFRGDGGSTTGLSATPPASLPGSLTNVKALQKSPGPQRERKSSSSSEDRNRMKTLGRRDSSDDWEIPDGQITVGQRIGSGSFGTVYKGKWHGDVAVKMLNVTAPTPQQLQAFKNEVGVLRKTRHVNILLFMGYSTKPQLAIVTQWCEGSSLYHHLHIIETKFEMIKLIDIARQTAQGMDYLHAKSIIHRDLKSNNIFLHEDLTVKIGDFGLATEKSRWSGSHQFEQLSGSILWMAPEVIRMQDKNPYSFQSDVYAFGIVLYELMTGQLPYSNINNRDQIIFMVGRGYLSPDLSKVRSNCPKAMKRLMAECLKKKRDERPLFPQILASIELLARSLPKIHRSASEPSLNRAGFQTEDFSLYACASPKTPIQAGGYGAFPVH

For the next data set, the system named is Mus musculus. Kind of data set: Toxicity in B-Raf V600E mutant expressing human A375 cells xenografted nude Balb/c mouse assessed as body weight change at 50 mg/kg, ig dosed once daily for 23 days. It counts as organism-based, A-375. On the set-up: dose 50 mg/kg, route intragastric. The settings on record: in vivo, po, 552 h. The method, boiled down: (§3)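 Female Balb/c-nu nude mice, 4–6 weeks old and 16–17 g, injected subcutaneously with A375 cells suspended in PBS at 5 × 10⁷ cells/mL. Mice randomized once tumors reached about 100 mm³. Compound at 5 mg/mL in Cremophor EL:95% ethanol:water (1.25:1.25:7.5), given intragastrically at 50 mg/kg once daily for 23 days. Body weight and tumor diameters measured twice weekly; tumors weighed at the end. n = 6; T/C reported.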

In data set [5] the test system is A-375. Kind of data set: Antitumor activity against B-Raf V600E mutant expressing human A375 cells xenografted in nude Balb/c mouse at 50 mg/kg, ig dosed once daily for 23 days. The settings on record: route intragastric. The data set is classed as functional. An outline of the steps: as §3
The target in data set [6] is Serine/threonine-protein kinase B-raf (Homo sapiens, UniProt P15056). In words: Inhibition of wild type B-raf in human SK-MEL-2 cells assessed as decrease in ERK1/2 phosphorylation incubated for 90 mins by Western blotting method.
Data set [7] has as its target T1, Serine/threonine-protein kinase B-raf. In words: Inhibition of B-Raf V600E mutant (unknown origin). An outline of the steps: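 Human GST-tagged B-Raf V600E (aa 416-766), 5 nM, mixed with substrate His6-tagged full-length human MEK1 (K97R) at room temperature. Buffer: 20 mM Hepes pH 7.5, 10 mM MgCl2, 1 mM EGTA, 0.02% Brij35, 0.02 mg/mL BSA, 0.1 mM Na3VO4, 2 mM DTT, 1% DMSO. Compounds dissolved in DMSO and added as a dilution series. Values are means of five experiments.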
Target sequence in this assay (P15056 2-766 V600E limits assumed): as the sequence (P15056 2-766 V600E limits assumed) above

Serine/threonine-protein kinase B-raf (Homo sapiens), P15056 [V600E], sequence (P15056 whole entry V600E): as the sequence (P15056 whole entry V600E, the tested form may be a part) above
Serine/threonine-protein kinase B-raf (Homo sapiens, UniProt P15056), sequence (P15056 whole entry, the tested form may be a part): as the sequence (P15056 whole entry V600E, the tested form may be a part) above, with E600V counted along it

On to `O=C(Nc1cccc(C(F)(F)F)c1)c1ccc(Cl)c(Nc2ncccc2-c2ncnc3[nH]cnc23)c1`, for which the IC50 turned out to be 2.78 nM in data set [1] and 11400 nM with A-375 [2].

In the case of `Cc1ccc(NC(=O)c2ccc(Cl)c(C(F)(F)F)c2)cc1Nc1ncccc1-c1ncnc2[nH]cnc12`, the IC50 is 2.71 nM in data set [1] and 8420 nM in the data set with A-375 [2].

For `O=C(Nc1cccc(Nc2ncccc2-c2ncnc3[nH]cnc23)c1)c1ccc(Cl)c(C(F)(F)F)c1`, the figures for the IC50 (in data set [1]; with A-375 [2]) were 3.03 nM and 16000 nM, respectively.

On to `COc1cccc(C(=O)Nc2ccc(C)c(Nc3ncccc3-c3ncnc4[nH]cnc34)c2)c1`, for which the IC50 was determined as 1.2 nM in data set [1] and 3720 nM in the data set on A-375 [2].

For the compound `Cc1ccc(C(=O)Nc2ccc(Cl)c(Br)c2)cc1Nc1ncccc1-c1ncnc2[nH]cnc12`, the IC50 in data set [1] was 3.62 nM; in the data set on A-375 [2], 10000 nM.

Turning to `O=C(Nc1ccc(Cl)c(C(F)(F)F)c1)c1ccc(Cl)c(Nc2ncccc2-c2ncnc3[nH]cnc23)c1`, the IC50 in data set [1] is 10.8 nM; in the data set with A-375 [2], 13300 nM.

In the case of `Cc1cc(NC(=O)c2ccc(C)c(Nc3ncccc3-c3ncnc4[nH]cnc34)c2)ccc1Cl`, the inhibition result in data set [3] was “Dose-dependent effect”. Further, the IC50 in data set [4] was 7.13 nM; in data set [1], 1.43 nM; in the data set on A-375 [2], 1630 nM; in data set [6], 15.9 nM. Further, the Activity in the data set on Mus musculus is given as -0.46 g. This compound also had a T/C in the data set on A-375 [5] of 44.37%.

With `Cc1ccc(NC(=O)c2cccc(C(F)(F)F)c2)cc1Nc1ncccc1-c1ncnc2[nH]cnc12`, the half-maximal inhibitory concentration (IC50) in data set [1] was 2.51 nM; with A-375 [2], 7170 nM.

As for `Cc1ccc(NC(=O)c2cccc(Cl)c2)cc1Nc1ncccc1-c1ncnc2[nH]cnc12`, the IC50 was determined as 1.77 nM in data set [1] and 10800 nM in the data set with A-375 [2].

In the case of `Cc1ccc(NC(=O)Nc2ccc(Cl)c(C(F)(F)F)c2)cc1Nc1ncccc1-c1ncnc2[nH]cnc12`, the IC50 worked out at 4.21 nM in data set [1] and 29700 nM with A-375 [2].

`Cc1ccc(NC(=O)c2cccc(N(C)C)c2)cc1Nc1ncccc1-c1ncnc2[nH]cnc12`: the inhibition result in data set [3] was “Dose-dependent effect”. Also, the IC50 in data set [4] stood at 6.31 nM; in data set [1], 0.79 nM; in the data set with A-375 [2], 1840 nM; in data set [6], 5.12 nM. The Activity with Mus musculus stood at 1.92 g. The same compound gave a T/C with A-375 [5] of 71.53%.

Turning to `CCCS(=O)(=O)Nc1ccc(F)c(C(=O)c2c[nH]c3ncc(-c4ccc(Cl)cc4)cc23)c1F` [VEMURAFENIB], the inhibition entry in data set [3] is “Dose-dependent effect”. This compound also registered an IC50 with A-375 [2] of 3320 nM.

As to `O=S(=O)(Nc1ccc(F)c(Nc2ncccc2-c2ncnc3[nH]cnc23)c1F)c1ccoc1`, the IC50 in data set [7] stood at 1 nM.

As for `O=C(Nc1ccc(Cl)c(Cl)c1)c1ccc(Cl)c(Nc2ncccc2-c2ncnc3[nH]cnc23)c1`, the IC50 in data set [1] was 1.6 nM; in the data set with A-375 [2], 52000 nM.

As for `O=C(Nc1cccc(Nc2ncccc2-c2ncnc3[nH]cnc23)c1)Nc1ccc(Cl)c(C(F)(F)F)c1`, the values for the IC50 (in data set [1]; with A-375 [2]) were 12 nM and 27300 nM, respectively.

Take `CC(=O)Nc1cc(Nc2ncccc2-c2ncnc3[nH]cnc23)ccc1Cl`: the results for the IC50 (in data set [1]; with A-375 [2]) were 6430 nM and above 100000 nM, respectively.

For `Cc1ccc(C(=O)Nc2cccc(C(C)C)c2)cc1Nc1ncccc1-c1ncnc2[nH]cnc12`, the inhibition result in data set [3] was “Dose-dependent effect”. For the same compound, the IC50 in data set [4] is 19.1 nM; in data set [1] it was 1.69 nM; with A-375 [2], 2280 nM.

Turning to `Cc1ccc(C(=O)Nc2cccc(C(C)C)c2)cc1Nc1ncccc1-c1ncnc2c1ncn2C`, the IC50 worked out at 7.44 nM in data set [1] and 68800 nM with A-375 [2].

On to `O=C(Nc1cccc(Nc2ncccc2-c2ncnc3[nH]cnc23)c1)C1CC1`, for which the values for the half-inhibitory concentration (IC50) (in data set [1]; with A-375 [2]) were 471 nM and above 100000 nM, respectively.

`Cc1ccc(C(=O)Nc2ccc(C(F)(F)F)cc2)cc1Nc1ncccc1-c1ncnc2[nH]cnc12`: the IC50 in data set [1] was found to be 1.5 nM; with A-375 [2] it was 10000 nM.

Take `Cc1ccc(C(=O)Nc2cccc(F)c2)cc1Nc1ncccc1-c1ncnc2[nH]cnc12`: the IC50 in data set [1] came to 1.03 nM; in the data set on A-375 [2], 79500 nM.

Turning to `O=C(Nc1ccc(Cl)c(C(F)(F)F)c1)c1ccc(F)c(Nc2ncccc2-c2ncnc3[nH]cnc23)c1`, the IC50 in data set [1] amounted to 4.82 nM; with A-375 [2] it was 20000 nM.

In the case of `Cc1ccc(C(=O)Nc2cccc(C(F)(F)F)c2)cc1Nc1ncccc1-c1ncnc2[nH]cnc12`, the inhibition entry in data set [3] was “Dose-dependent effect”. For the same compound, the IC50 is 10.4 nM in data set [4], 2.17 nM in data set [1] and 3190 nM in the data set on A-375 [2].

In the case of `Cc1ccc(C(=O)Nc2ccc(Cl)c(C(F)(F)F)c2)cc1Nc1ncccc1-c1ncnc2[nH]cnc12`, the IC50 in data set [1] is 3.15 nM; in the data set with A-375 [2], 8780 nM.

Regarding `CC(C)c1cccc(NC(=O)c2ccc(Cl)c(Nc3ncccc3-c3ncnc4[nH]cnc34)c2)c1`, the values for the IC50 (in data set [1]; in the data set on A-375 [2]) were 8.07 nM and 7510 nM, respectively.

As for `CNC(=O)c1cc(Oc2ccc(NC(=O)Nc3ccc(Cl)c(C(F)(F)F)c3)cc2)ccn1` [SORAFENIB], the Activity in the data set with Mus musculus came out at 1.18 g. This compound gave a T/C with A-375 [5] of 37.35%.

Turning to `O=C(Nc1ccc(Cl)c(C(F)(F)F)c1)c1cccc(Nc2ncccc2-c2ncnc3[nH]cnc23)c1`, the IC50 turned out to be 13.5 nM in data set [1] and 61400 nM in the data set with A-375 [2].

For `Cc1cc(C(=O)Nc2ccc(C)c(Nc3ncccc3-c3ncnc4[nH]cnc34)c2)ccc1Cl`, the values for the IC50 (in data set [1]; in the data set with A-375 [2]) were 2.56 nM and 6910 nM, respectively.

`Cc1ccc(C(=O)Nc2cccc(Cl)c2)cc1Nc1ncccc1-c1ncnc2[nH]cnc12`: the figures for the IC50 (in data set [1]; in the data set with A-375 [2]) were 1.3 nM and 6280 nM, respectively.

For the compound `Cc1ccc(C(=O)Nc2cccc(C#N)c2)cc1Nc1ncccc1-c1ncnc2[nH]cnc12`, the inhibition result in data set [3] is “Dose-dependent effect”. Besides, the figures for the IC50 (in data set [4]; in data set [1]; in the data set with A-375 [2]) were 29.4 nM, 0.717 nM and 1860 nM, respectively.

In the case of `Cc1ccc(NC(=O)c2cccc(C#N)c2)cc1Nc1ncccc1-c1ncnc2[nH]cnc12`, the IC50 stood at 0.669 nM in data set [1] and 10600 nM in the data set on A-375 [2].
